Experimental data published in PubChem BioAssay.
Values without a mark were called inactive. Activity calls are given as the source filed them.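 Rule for the calls: active = growth inhibition above 25% in both replicates, a cutoff set 3 SD above the mean; inconclusive = above 25% in only one replicate; inactive = the rest.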

Test: OD615 S. cerevisiae growth inhibition, permissive medium, pilot counter-assay, permissive growth control for S. cerevisiae lifespan shortening project (AID 705)
Conditions: OD615, 24 h, at 10 µM, hits give high values
In short: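 Test system: Saccharomyces cerevisiae strain carrying genetically modified DeaD replicative-lifespan system; buffer or medium: SC raffinose/galactose permissive medium; dosing: one dose 10 µM, DMSO 0.25% final; times: 24 h exposure, 30 °C; measured by: OD at 615 nm; read-out basis: growth inhibition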

| Compound | growth inhibition |
| --- | --- |
| COc1ccc(C2C(C(=O)NCC3CCCO3)c3cc(OC)c(OC)cc3C(=O)N2C)cc1OC (stereo not given) | -13.5% |
| CC(=O)CCS(=O)(=O)c1ccc(C)c(C)c1 | -1.55% |
| CC1(C)NC(=O)N(CC(O)COc2ccc(N3C(=O)c4ccccc4C3=O)cc2)C1=O (stereo not given) | -3.45% |
| CCOc1ccc(N=Cc2c(O)cc(C)oc2=O)cc1 | -1.27% |
| O=C(Nc1ccccc1O)c1ccccc1O | -9.29% |
| c1ccc(CSc2nnc(-c3ccncc3)o2)cc1 | -3.77% |
| Cc1nccn1-c1c2c(c(C#N)c3nc4ccccc4n13)CCC2 | -8.38% |
| CCOC(=O)N1CCN(C(=O)C(C)(C)Oc2ccc(Cl)cc2)CC1 | -8.16% |
| Cc1c(NC(=O)Oc2ccccc2)sc(=S)n1C | 14.5% |
| CCO/C(C)=C1\C(=O)N(CC)c2ccccc21 | -9.62% |
| CCOC(=O)C1CCN(c2c(N3CCN(Cc4ccccc4)CC3)c(=O)c2=O)CC1 | -4.1% |
| Cn1c2c(c3ccccc31)CC/C2=N\O | 1.57% |
| CSC1=NCCN1C(=O)c1cccs1 | -2.12% |
| COC(=O)C1=C(C)Nc2ccc(C)cc2S1 | 14.1% |
| Cc1csc2nc(CNS(=O)(=O)c3ccc4c(c3)OCCO4)cn12 | 4.07% |
| COc1ccc(-c2cn3c(C)c(C(=O)NCc4ccc5c(c4)OCO5)sc3n2)cc1 | -4.21% |
| O=C(c1ccc(Br)o1)N1CCN=C1SCc1cccnc1 | -14.4% |
| O=C1CC(c2ccc(S(=O)(=O)NCc3ccncc3)cc2)CN1 (stereo not given) | -10.3% |
| COc1ccc(Cl)cc1Nc1cc(C)nc2nc(C)nn12 | -5.01% |
| COc1ccccc1NC(=O)CSc1nnc(-c2ccccn2)n1Cc1ccco1 | -3.73% |

| Compound | growth inhibition |
| --- | --- |
| Cc1ccccc1NC(=O)CCN1CCN(Cc2ccccc2)CC1 | -9.43% |
| O=C(c1ccc(CN2CCOCC2)cc1)N1CCN(Cc2ccccc2)CC1 | -15% |
| CCCCCC(C)n1[nH]c(=O)c2c(C)cc(C)nc21 (stereo not given) | -6.7% |
| CN1CCN(Cc2nc3c(c(=O)n(C)c(=O)n3C)n2CCc2ccccc2)CC1 | -8.96% |
| O=C(COc1cccc2ccccc12)N1CCN(c2ccccc2)CC1 | -6.48% |
| CCC(C)NC(=O)C1CN(S(=O)(=O)c2ccccc2)CCN1S(=O)(=O)c1ccccc1 (stereo not given) | 10.9% |
| COc1cc(C2N(c3ccc(Cl)cc3)C(=O)C3CCCN32)cc(OC)c1OC (stereo not given) | -6.9% |
| CC1CN(c2ncnc3c2cnn3-c2ccc(Cl)cc2)CC(C)O1 (stereo not given) | -3.73% |
| Cn1c(C(=O)NCc2cccs2)cc2c(=O)n(C)c3ccccc3c21 | -0.025% |
| O=C1C2CCCN2C(c2ccc(Br)cc2)N1c1ccc(F)cc1 (stereo not given) | -4.66% |
| N=c1n(-c2ccccc2)c(O)cc(=O)n1-c1ccccc1 | -1.26% |
| Cc1ccccc1-c1ccc(Nc2ccc(C(=O)N3CCOCC3)cc2)nn1 | 1.06% |
| Cc1ccccc1CSc1nnc(-c2ccco2)n1Cc1ccco1 | 5.54% |
| CCN1CCN(CC(=O)Nc2ccc3c(c2)OCCO3)C(=O)C1=O | 2.63% |
| CCN(CC)S(=O)(=O)c1ccc(C(=O)OCC(=O)N2CCN(C(=O)c3ccco3)CC2)cc1 | -8.4% |
| CCCCNC(=O)CS(=O)Cc1nc(-c2cccs2)oc1C (stereo not given) | -3.47% |
| Cn1c(=O)c(C(=O)Nc2ncccn2)c(O)c2ccccc21 | 39.2% (active) |
| CCOc1cc(C2NC(=O)NC(O)(C(F)(F)F)C2C(=O)c2ccc(Cl)cc2)ccc1O (stereo not given) | -3.6% |
| CC(C)(CC(=O)O)Cc1nc(-c2ccc(Cl)cc2)no1 | 2.38% |
| COc1ccc(C2C(C#N)=C(N)Oc3n[nH]c(C)c32)cc1Cn1nnc2ccccc21 (stereo not given) | 2.33% |
